Test results as given in ChEMBL document CHEMBL1123621, “Total synthesis and biological evaluation of structural analogues of compactin and dihydromevinolin” (J Med Chem, 1987).

How the values were obtained:
[1] = molecular target: T1, 3-hydroxy-3-methylglutaryl-coenzyme A reductase (Rattus norvegicus, UniProt P51639); experiment: Inhibition of HMG-CoA reductase in rat liver microsomes; parameters: species or system Microsome; conditions: read-out: I50
T1 sequence (P51639 whole entry): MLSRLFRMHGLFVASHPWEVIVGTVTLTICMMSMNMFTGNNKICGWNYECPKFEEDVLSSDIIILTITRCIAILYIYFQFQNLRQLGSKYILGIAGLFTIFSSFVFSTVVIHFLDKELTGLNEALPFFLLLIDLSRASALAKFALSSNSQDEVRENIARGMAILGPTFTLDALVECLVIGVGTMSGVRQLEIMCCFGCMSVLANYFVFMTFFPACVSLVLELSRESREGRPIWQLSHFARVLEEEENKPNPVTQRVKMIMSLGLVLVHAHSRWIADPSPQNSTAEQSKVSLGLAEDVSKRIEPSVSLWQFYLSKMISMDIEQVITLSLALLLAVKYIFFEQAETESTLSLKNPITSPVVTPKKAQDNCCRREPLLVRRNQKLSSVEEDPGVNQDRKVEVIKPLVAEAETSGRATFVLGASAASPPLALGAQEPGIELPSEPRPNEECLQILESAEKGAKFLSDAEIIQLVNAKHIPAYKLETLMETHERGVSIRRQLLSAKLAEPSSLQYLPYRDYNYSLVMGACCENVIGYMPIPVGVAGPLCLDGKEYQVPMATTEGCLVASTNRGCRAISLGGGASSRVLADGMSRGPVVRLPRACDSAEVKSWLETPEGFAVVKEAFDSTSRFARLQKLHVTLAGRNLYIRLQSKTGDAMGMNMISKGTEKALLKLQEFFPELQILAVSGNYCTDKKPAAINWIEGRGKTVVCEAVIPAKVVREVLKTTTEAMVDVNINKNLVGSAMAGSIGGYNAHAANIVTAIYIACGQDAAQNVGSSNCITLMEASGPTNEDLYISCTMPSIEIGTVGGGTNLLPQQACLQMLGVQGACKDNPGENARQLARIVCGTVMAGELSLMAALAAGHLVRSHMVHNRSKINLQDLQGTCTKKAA
How it was run: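 Rat liver microsomes (0.068 mg protein) in 150 mM phosphate pH 6.8, 180 mM KCl, 16 mM EDTA, 9 mM DTT, 10.0 mM glucose 6-phosphate, 2.1 mM NADP, G6P dehydrogenase, 20 μM (R,S)-[3-14C]HMG-CoA. Lactones were preincubated 30 min at 37 °C for ring opening. Inhibitors were given in DMSO. Reaction stopped with KOH; initial mevalonate rate measured. Four concentrations over four log units, in duplicate; I50 extrapolated from %inhibition vs log concentration.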

[2] = molecular target: T1, 3-hydroxy-3-methylglutaryl-coenzyme A reductase; experiment: Binding affinity against HMG-CoA reductase in rat liver microsomes; parameters: species or system Microsome
How it was run: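 Rat liver microsomes (Edwards preparation, stored at -78 °C), 1.3 mg (0.068 mg protein) per 500 μL assay; 150 mM phosphate pH 6.8, 180 mM KCl, 16 mM Na2EDTA, 9 mM DTT, 10.0 mM glucose 6-phosphate, 2.1 mM NADP, 2 U G6P dehydrogenase, 20 μM (R,S)-[3-14C]HMG-CoA; lactones preincubated 30 min at 37 °C for ring opening; inhibitors in DMSO; KOH stop; four concentrations in duplicate; I50 extrapolated from %inhibition vs log concentration.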

| SMILES | IC50 [1] [nM] | Ki [2] [nM] |
| --- | --- | --- |
| CC[C@H](C)C(=O)O[C@H]1CCC=C2C=C[C@H](C)[C@H](CC[C@@H]3C[C@H](O)CC(=O)O3)C21 (some centres not stated) | 4000 |  |
| CC[C@H](C)C(=O)O[C@H]1C[C@@H](C)C[C@@H]2C=C[C@H](C)[C@H](/C=C/C(=O)C[C@@H](O)CC(=O)O)C12 (some centres not stated) | 320 |  |
| CC[C@H](C)C(=O)O[C@H]1CCC=C2C=C[C@H](C)[C@H](COC(=O)C[C@H](O)CC(=O)O)[C@H]21 | 5000 |  |
| CC[C@H](C)C(=O)O[C@H]1CCC=C2C=C[C@H](C)[C@H](COC(=O)CCCC(=O)O)C21 (some centres not stated) | 7100 |  |
| CC[C@H](C)C(=O)O[C@H]1CCC=C2C=C[C@H](C)[C@H](CCC(=O)C[C@@H](O)CC(=O)O)[C@H]21 | 32 |  |
| CC[C@H](C)C(=O)O[C@H]1CCC=C2C=C[C@H](C)[C@H](/C=C/C(=O)C[C@@H](O)CC(=O)O)[C@H]21 | 630 |  |
| CC[C@H](C)C(=O)O[C@H]1CCC=C2C=C[C@H](C)[C@H](COC(=O)C[C@@H](O)CC(=O)O)[C@H]21 | 630 |  |
| CC[C@H](C)C(=O)O[C@@H]1CCC=C2C=C[C@@H](C)[C@@H](COC(=O)CCCC(=O)O)[C@@H]21 | 110000 |  |

Further lines, results first:

| IC50 [1] [nM] | Ki [2] [nM] | SMILES |
| --- | --- | --- |
| > 25000 |  | CC[C@H](C)C(=O)O[C@@H]1CCC=C2C=C[C@@H](C)[C@@H](COC(=O)C[C@@H](O)CC(=O)O)[C@@H]21 |
| 79000 |  | CC[C@H](C)C(=O)O[C@@H]1CCC=C2C=C[C@@H](C)[C@@H](CC[C@H]3C[C@@H](O)CC(=O)O3)[C@@H]21 |
| 2000 |  | CC[C@H](C)C(=O)O[C@H]1CCC=C2C=C[C@H](C)[C@H](CC[C@H]3C[C@H](O)CC(=O)O3)C21 (some centres not stated) |
| 10000 |  | CC[C@H](C)C(=O)O[C@@H]1CCC=C2C=C[C@@H](C)[C@@H](CC[C@@H]3C[C@@H](O)CC(=O)O3)[C@@H]21 |
| 25000 |  | CC[C@H](C)C(=O)O[C@@H]1CCC=C2C=C[C@@H](C)[C@@H](COC(=O)C[C@H](O)CC(=O)O)[C@@H]21 |
| 1.6 |  | CC[C@H](C)C(=O)O[C@H]1C[C@@H](C)C[C@@H]2C=C[C@H](C)[C@H](CC[C@@H]3C[C@@H](O)CC(=O)O3)C12 (some centres not stated) |
| 2000 |  | CC[C@H](C)C(=O)O[C@H]1CCC=C2C=C[C@H](C)[C@H](CC[C@H]3C[C@@H](O)CC(=O)O3)C21 (some centres not stated) |
| 13 | 1.4 | CC[C@H](C)C(=O)O[C@H]1CCC=C2C=C[C@H](C)[C@H](CC[C@@H]3C[C@@H](O)CC(=O)O3)[C@H]21 [MEVASTATIN] |
